One block for each molecule: values may come before it. Active and inactive are the calls of the source. The rule behind the calls is not given here.
What was measured:
Tubulin (Sus scrofa) = Tubulin (Sus scrofa) (UniProt P02554+P02550); test: Inhibition of porcine brain tubulin polymerization assessed as decrease in rate of microtubule formation incubated up to 1 hr by fluorescence analysis
How it was run: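 Porcine tubulin was preincubated with compound and polymerization was then followed by a fluorescence assay. Read-outs were the rate of microtubule formation and final polymer mass. CaCl2 served as the positive control for inhibition.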

[1] = target: Pyruvate kinase PKM (Homo sapiens) (UniProt P14618); test: Binding affinity to PKM in HEK293 proteomes assessed as spectral count ratio at 20 uM incubated for 16 hrs by TAMRA biotin-azide dye based LC-MS/MS analysis relative to control
Pyruvate kinase PKM (Homo sapiens), sequence (P14618 2-531 limits assumed): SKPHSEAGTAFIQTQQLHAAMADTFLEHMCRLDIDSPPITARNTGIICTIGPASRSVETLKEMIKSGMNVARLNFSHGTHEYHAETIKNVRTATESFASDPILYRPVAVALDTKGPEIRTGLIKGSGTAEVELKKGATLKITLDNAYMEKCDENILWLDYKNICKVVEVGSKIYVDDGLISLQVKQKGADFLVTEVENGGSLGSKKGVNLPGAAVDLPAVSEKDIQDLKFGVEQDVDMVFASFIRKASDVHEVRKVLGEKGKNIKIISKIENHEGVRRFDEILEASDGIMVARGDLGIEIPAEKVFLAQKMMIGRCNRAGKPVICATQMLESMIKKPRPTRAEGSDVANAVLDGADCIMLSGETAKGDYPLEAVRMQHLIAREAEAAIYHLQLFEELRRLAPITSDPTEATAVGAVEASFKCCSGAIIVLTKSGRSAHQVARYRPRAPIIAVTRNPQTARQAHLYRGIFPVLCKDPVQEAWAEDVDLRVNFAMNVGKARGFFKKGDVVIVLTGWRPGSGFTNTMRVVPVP
How it was run: (§1)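 HEK-293 proteome labeled with alkyne probe, then enriched and identified by LC–MS/MS. Spectral counts compared with a no-probe control.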

[2] = target: Tubulin beta-2A chain (Homo sapiens) (UniProt Q13885); test: Binding affinity to TUBB2A in HEK293 proteomes assessed as spectral count ratio at 20 uM incubated for 16 hrs by TAMRA biotin-azide dye based LC-MS/MS analysis relative to control; how it was run: as §1
Tubulin beta-2A chain (Homo sapiens), sequence (Q13885 whole entry): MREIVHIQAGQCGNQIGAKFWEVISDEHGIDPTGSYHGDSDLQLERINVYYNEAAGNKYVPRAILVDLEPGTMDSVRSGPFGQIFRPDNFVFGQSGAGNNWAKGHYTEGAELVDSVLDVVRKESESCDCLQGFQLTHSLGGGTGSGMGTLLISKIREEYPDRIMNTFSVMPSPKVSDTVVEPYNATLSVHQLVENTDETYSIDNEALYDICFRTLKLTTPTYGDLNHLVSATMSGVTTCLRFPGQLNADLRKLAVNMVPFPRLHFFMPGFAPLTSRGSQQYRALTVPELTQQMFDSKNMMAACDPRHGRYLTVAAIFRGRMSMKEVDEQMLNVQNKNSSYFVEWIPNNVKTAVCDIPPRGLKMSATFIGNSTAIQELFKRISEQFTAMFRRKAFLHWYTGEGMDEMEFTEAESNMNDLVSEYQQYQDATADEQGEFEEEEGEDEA

[3] = target: Tubulin beta-4A chain (Homo sapiens) (UniProt P04350); test: Binding affinity to TUBB4A in HEK293 proteomes assessed as spectral count ratio at 20 uM incubated for 16 hrs by TAMRA biotin-azide dye based LC-MS/MS analysis relative to control; how it was run: as §1
Tubulin beta-4A chain (Homo sapiens), sequence (P04350 whole entry): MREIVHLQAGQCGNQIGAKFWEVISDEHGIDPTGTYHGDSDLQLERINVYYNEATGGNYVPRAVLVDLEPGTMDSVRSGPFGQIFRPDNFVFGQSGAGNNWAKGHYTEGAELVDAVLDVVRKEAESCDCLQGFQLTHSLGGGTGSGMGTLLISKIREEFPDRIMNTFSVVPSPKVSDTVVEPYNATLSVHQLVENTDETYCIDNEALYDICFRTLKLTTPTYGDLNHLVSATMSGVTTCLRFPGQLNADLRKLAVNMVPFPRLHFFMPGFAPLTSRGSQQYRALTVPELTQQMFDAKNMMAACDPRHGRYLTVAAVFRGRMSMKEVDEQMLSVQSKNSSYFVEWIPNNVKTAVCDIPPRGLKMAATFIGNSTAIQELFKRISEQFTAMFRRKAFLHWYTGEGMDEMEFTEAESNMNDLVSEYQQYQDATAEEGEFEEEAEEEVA

[4] = target: 60 kDa heat shock protein, mitochondrial (Homo sapiens) (UniProt P10809); test: Binding affinity to HSPD1 in HEK293 proteomes assessed as spectral count ratio at 20 uM incubated for 16 hrs by TAMRA biotin-azide dye based LC-MS/MS analysis relative to control; how it was run: as §1
60 kDa heat shock protein, mitochondrial (Homo sapiens), sequence (P10809 whole entry, the tested form may be a part): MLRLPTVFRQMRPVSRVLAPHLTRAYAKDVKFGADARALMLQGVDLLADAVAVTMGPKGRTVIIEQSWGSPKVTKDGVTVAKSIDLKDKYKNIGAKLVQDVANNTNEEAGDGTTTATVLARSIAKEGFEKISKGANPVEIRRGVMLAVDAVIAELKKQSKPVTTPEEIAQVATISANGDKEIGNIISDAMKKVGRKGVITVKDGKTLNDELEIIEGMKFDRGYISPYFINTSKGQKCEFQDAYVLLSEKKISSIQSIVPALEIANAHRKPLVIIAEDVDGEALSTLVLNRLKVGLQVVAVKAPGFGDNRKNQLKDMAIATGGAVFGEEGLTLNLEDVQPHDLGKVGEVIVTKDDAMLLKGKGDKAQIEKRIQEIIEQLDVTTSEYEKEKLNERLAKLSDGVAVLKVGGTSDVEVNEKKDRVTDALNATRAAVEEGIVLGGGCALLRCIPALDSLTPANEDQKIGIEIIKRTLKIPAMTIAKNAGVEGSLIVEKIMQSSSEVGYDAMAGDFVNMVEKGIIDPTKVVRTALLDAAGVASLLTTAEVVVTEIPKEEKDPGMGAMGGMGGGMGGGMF

[5] = target: Histone acetyltransferase p300 (Homo sapiens, UniProt Q09472); test: Inhibition of recombinant P300 catalytic domain (1284 to 1673 residues) (unknown origin) using FITC- histone H4 peptide (1 to 19 residues) as substrate by electrophoretic mobility shift assay
[6] = target: Tubulin alpha-8 chain (Homo sapiens) (UniProt Q9NY65); test: Binding affinity to TUBA8 in HEK293 proteomes assessed as spectral count ratio at 20 uM incubated for 16 hrs by TAMRA biotin-azide dye based LC-MS/MS analysis relative to control; how it was run: as §1
Tubulin alpha-8 chain (Homo sapiens), sequence (Q9NY65 whole entry): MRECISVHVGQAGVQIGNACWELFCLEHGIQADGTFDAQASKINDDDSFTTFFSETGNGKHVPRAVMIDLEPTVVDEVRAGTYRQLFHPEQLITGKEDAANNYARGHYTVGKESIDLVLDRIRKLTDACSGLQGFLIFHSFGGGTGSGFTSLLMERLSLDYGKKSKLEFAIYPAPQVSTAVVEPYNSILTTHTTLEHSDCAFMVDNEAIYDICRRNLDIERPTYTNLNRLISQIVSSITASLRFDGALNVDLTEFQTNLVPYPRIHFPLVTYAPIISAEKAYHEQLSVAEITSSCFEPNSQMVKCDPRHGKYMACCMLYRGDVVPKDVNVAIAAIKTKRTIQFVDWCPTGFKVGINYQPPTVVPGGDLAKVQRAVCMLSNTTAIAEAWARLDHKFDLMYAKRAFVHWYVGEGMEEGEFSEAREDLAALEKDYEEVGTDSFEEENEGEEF

[7] = target: Alpha-enolase (Homo sapiens) (UniProt P06733); test: Binding affinity to ENO1 in HEK293 proteomes assessed as spectral count ratio at 20 uM incubated for 16 hrs by TAMRA biotin-azide dye based LC-MS/MS analysis relative to control; how it was run: as §1
Alpha-enolase (Homo sapiens), sequence (P06733 whole entry): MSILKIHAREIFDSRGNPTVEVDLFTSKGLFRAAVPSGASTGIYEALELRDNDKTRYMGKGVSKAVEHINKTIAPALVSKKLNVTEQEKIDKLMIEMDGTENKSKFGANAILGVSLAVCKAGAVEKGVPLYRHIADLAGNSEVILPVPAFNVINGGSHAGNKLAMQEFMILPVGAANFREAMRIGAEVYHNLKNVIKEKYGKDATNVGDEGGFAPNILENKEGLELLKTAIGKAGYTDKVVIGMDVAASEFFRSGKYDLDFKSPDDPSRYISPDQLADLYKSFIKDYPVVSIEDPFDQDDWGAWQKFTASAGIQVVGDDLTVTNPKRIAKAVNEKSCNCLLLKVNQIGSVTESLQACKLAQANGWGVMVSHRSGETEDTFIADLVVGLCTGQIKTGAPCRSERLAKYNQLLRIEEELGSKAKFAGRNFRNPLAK

[8] = target: Tubulin alpha-1A chain (Homo sapiens) (UniProt Q71U36); test: Binding affinity to TUBA1A in HEK293 proteomes assessed as spectral count ratio at 20 uM incubated for 16 hrs by TAMRA biotin-azide dye based LC-MS/MS analysis relative to control; how it was run: as §1
Tubulin alpha-1A chain (Homo sapiens), sequence (Q71U36 whole entry, looked up): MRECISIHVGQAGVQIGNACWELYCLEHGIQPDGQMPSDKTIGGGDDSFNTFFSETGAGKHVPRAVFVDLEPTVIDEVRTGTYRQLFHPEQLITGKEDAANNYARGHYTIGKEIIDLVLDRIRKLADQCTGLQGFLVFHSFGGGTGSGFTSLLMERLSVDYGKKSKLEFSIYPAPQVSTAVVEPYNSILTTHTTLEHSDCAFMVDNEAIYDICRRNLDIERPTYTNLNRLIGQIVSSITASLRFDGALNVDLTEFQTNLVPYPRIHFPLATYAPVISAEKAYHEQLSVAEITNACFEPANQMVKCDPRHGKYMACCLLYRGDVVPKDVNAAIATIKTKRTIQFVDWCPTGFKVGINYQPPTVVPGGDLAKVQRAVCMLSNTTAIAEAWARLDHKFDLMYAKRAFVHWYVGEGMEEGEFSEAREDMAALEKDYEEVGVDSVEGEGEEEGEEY

[9] = target: D-3-phosphoglycerate dehydrogenase (Homo sapiens) (UniProt O43175); test: Binding affinity to PHGDH in HEK293 proteomes at 20 uM incubated for 16 hrs by TAMRA biotin-azide dye based LC-MS/MS analysis; format: cell-based; how it was run: as §1
[10] = target: Eukaryotic initiation factor 4A-I (Homo sapiens) (UniProt P60842); test: Binding affinity to EIF4A1 in HEK293 proteomes assessed as spectral count ratio at 20 uM incubated for 16 hrs by TAMRA biotin-azide dye based LC-MS/MS analysis relative to control; how it was run: as §1
Eukaryotic initiation factor 4A-I (Homo sapiens), sequence (P60842 whole entry): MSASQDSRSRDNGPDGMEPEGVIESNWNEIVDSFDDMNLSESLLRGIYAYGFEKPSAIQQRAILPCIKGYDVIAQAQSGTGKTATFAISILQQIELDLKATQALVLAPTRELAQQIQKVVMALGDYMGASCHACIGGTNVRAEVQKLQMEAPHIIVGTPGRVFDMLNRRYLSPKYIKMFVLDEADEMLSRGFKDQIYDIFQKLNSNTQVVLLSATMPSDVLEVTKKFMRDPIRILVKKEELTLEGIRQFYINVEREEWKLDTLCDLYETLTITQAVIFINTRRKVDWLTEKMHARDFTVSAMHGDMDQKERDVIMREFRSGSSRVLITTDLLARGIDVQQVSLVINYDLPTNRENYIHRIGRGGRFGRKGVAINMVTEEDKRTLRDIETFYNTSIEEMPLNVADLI

[11] = target: Tubulin alpha-1C chain (Homo sapiens) (UniProt Q9BQE3); test: Binding affinity to TUBA1C in HEK293 proteomes assessed as spectral count ratio at 20 uM incubated for 16 hrs by TAMRA biotin-azide dye based LC-MS/MS analysis relative to control; how it was run: as §1
[12] = target: Creatine kinase B-type (Homo sapiens) (UniProt P12277); test: Binding affinity to CKB in HEK293 proteomes assessed as spectral count ratio at 20 uM incubated for 16 hrs by TAMRA biotin-azide dye based LC-MS/MS analysis relative to control; how it was run: as §1
HEK293 [13] = test: Binding affinity to HEK293 proteomes incubated for 16 hrs using TAMRA-azide dye by SDS-PAGE based fluorescence analysis; format: cell-based; conditions: Homo sapiens
How it was run: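 HEK-293 cell lysate was incubated 16 h with alkyne probe (5–50 μM) and then conjugated to a fluorescent azide by Cu-catalysed [3+2] cycloaddition. Reactions were quenched in loading buffer without boiling. Proteins were resolved by SDS-PAGE and covalent labeling was imaged by in-gel fluorescence.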

[14] = target: Actin, cytoplasmic 1 (Homo sapiens) (UniProt P60709); test: Binding affinity to ACTB in HEK293 proteomes assessed as spectral count ratio at 20 uM incubated for 16 hrs by TAMRA biotin-azide dye based LC-MS/MS analysis relative to control; how it was run: as §1
HEK293 [15] = test: Binding affinity to HEK293 proteomes assessed as compound-Cysteine adduct formation at 1 uM incubated for 24 hrs by LC-MS/MS analysis; format: cell-based; conditions: Homo sapiens
[16] = target: Elongation factor 1-alpha 1 (Homo sapiens) (UniProt P68104); test: Binding affinity to EEF1A1 in HEK293 proteomes assessed as spectral count ratio at 20 uM incubated for 16 hrs by TAMRA biotin-azide dye based LC-MS/MS analysis relative to control; how it was run: as §1
HEK293 [17] = test: Binding affinity to HEK293 proteomes at 1 uM incubated for 16 hrs using TAMRA-azide dye by SDS-PAGE based fluorescence analysis in presence of iodoacetamide; format: cell-based; conditions: Homo sapiens
How it was run: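 Proteomes were preincubated with iodoacetamide before alkyne-probe treatment. Probe labeling then proceeded by click conjugation to a fluorescent azide, SDS-PAGE without boiling, and fluorescence imaging to test for cysteine-directed labeling.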

[18] = target: Tubulin beta-5 chain (Homo sapiens) (UniProt P07437); test: Binding affinity to TUBB in HEK293 proteomes assessed as spectral count ratio at 20 uM incubated for 16 hrs by TAMRA biotin-azide dye based LC-MS/MS analysis relative to control; how it was run: as §1
[19] = target: Heterogeneous nuclear ribonucleoprotein H (Homo sapiens) (UniProt P31943); test: Binding affinity to HNRNPH1 in HEK293 proteomes at 20 uM incubated for 16 hrs by TAMRA biotin-azide dye based LC-MS/MS analysis; format: cell-based; how it was run: as §1
Heterogeneous nuclear ribonucleoprotein H (Homo sapiens), sequence (P31943 whole entry): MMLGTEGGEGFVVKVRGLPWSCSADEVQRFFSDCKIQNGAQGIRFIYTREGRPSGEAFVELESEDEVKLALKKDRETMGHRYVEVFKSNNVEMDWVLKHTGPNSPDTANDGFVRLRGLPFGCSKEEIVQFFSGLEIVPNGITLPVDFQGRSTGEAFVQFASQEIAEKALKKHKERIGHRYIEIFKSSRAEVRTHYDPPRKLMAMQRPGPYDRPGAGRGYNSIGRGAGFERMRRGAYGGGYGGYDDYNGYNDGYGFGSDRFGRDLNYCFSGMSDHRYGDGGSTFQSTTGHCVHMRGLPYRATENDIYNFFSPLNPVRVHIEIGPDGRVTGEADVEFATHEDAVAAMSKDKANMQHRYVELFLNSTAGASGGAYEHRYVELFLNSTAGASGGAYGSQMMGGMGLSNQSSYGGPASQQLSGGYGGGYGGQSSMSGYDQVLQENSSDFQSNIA

[20] = target: Tubulin alpha-1B chain (Homo sapiens) (UniProt P68363); test: Binding affinity to TUBA1B in HEK293 proteomes assessed as spectral count ratio at 20 uM incubated for 16 hrs by TAMRA biotin-azide dye based LC-MS/MS analysis relative to control; how it was run: as §1
Tubulin alpha-1B chain (Homo sapiens), sequence (P68363 whole entry, looked up): as the sequence (Q71U36 whole entry, looked up) above, with G232S, T340S counted along it

[21] = target: Heat shock 70 kDa protein 1A/1B (Homo sapiens) (UniProt P0DMV8+P0DMV9); test: Binding affinity to HSPA1A/HSPA1B in HEK293 proteomes assessed as spectral count ratio at 20 uM incubated for 16 hrs by TAMRA biotin-azide dye based LC-MS/MS analysis relative to control; format: protein assay; how it was run: as §1
[22] = target: Heat shock protein HSP 90-beta (Homo sapiens) (UniProt P08238); test: Binding affinity to HSP90AB1 in HEK293 proteomes assessed as spectral count ratio at 20 uM incubated for 16 hrs by TAMRA biotin-azide dye based LC-MS/MS analysis relative to control; how it was run: as §1
Heat shock protein HSP 90-beta (Homo sapiens), sequence (P08238 whole entry): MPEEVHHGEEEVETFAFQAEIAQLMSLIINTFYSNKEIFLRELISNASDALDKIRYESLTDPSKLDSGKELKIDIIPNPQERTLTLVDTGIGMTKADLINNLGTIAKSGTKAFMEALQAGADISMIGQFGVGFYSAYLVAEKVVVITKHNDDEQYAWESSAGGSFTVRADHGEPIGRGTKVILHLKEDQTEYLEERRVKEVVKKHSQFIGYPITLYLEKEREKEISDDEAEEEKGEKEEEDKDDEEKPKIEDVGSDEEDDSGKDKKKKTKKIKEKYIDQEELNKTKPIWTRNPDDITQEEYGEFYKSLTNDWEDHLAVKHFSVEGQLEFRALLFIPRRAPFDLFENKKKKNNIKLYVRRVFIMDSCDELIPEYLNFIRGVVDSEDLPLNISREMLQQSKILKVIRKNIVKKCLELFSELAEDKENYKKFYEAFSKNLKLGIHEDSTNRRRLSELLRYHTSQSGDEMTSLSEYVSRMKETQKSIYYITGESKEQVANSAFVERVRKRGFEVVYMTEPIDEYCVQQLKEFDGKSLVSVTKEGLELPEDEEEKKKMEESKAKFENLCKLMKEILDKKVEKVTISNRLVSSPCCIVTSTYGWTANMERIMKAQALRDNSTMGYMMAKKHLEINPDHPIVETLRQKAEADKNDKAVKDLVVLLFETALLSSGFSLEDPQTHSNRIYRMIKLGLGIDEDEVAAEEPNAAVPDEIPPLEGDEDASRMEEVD

inhibition (Tubulin (Sus scrofa)): Dose-dependent effect
SMILES: CC1=NN(c2ccc(C(=O)O)cc2)C(=O)/C1=C\c1ccc(-c2cc(C)c(C)cc2[N+](=O)[O-])o1

fold change (FC) [1]: 16 | fold change (FC) [2]: 25 | fold change (FC) [3]: 19 | fold change (FC) [4]: 24 | IC50 [5]: 14.1 µM | fold change (FC) [6]: 64 | fold change (FC) [7]: 7 | fold change (FC) [8]: 25 | Activity [9]: Active | fold change (FC) [10]: 17 | fold change (FC) [11]: 25 | fold change (FC) [12]: 9 | Activity (HEK293 [13]): Dose-dependent effect | fold change (FC) [14]: 4 | Activity (HEK293 [15]): Active | fold change (FC) [16]: 12 | Activity (HEK293 [17]): inactive | fold change (FC) [18]: 36 | Activity [19]: Active | fold change (FC) [20]: 25 | fold change (FC) [21]: 8 | fold change (FC) [22]: 16
SMILES: C#CCNC(=O)c1ccc(N2N=C(C)/C(=C/c3ccc(-c4cc(C)c(C)cc4[N+](=O)[O-])o3)C2=O)cc1
